In assay [1] the test system is Nucleic Acid. The assay is described as follows: Denaturation temperature change on binding to AT to poly (dA)-poly(dT). It counts as functional. The essentials: (§1)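 Synthetic homopolymer, poly(dA)·poly(dT) or poly(dG-dC)·poly(dG-dC), at an initial absorbance of 0.15 A259. Samples were heated at 18 °C/h while absorbance at 259 nm was logged every 0.2 °C. Tm was taken as the curve midpoint between graphically chosen start and end temperatures. ΔTm is relative to the free polymer's Tm in the same run, averaged over at least two determinations with standard errors.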

The subject of assay [2] is Nucleic Acid. As to the kind of experiment: Denaturation temperature change on binding on GC to poly(dGC)-poly(dGC). It counts as functional. The essentials:
as §1

The test system of assay [3] is Calf thymus DNA. The assay is described as follows: Denaturation temperature change on binding to calf thymus DNA. It counts as functional. The essentials: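 Calf thymus DNA at an initial absorbance of 0.3 A259 was heated at 18 °C/h, recording absorbance at 259 nm at 0.2 °C intervals. The melting midpoint was set from graphically selected start and end temperatures. ΔTm was taken against the DNA-alone Tm from the same experiment, as the mean of at least two determinations with standard errors.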

In assay [4] the test system is Nucleic Acid. As to the kind of experiment: DNA binding activity as denaturation temperatures on AT to poly (dA)-poly(dT) normalized to ethidium bromide. It counts as functional.
Assay [5] relates to Nucleic Acid. The assay is described as follows: DNA binding property estimated by measuring denaturation temperature on GC to poly (dGC)-poly(dGC), normalized to ethidium bromide.

The values that follow come from ChEMBL document CHEMBL1125574, “Structure and DNA binding activity of analogues of 1,5-bis(4-amidinophenoxy)pentane (pentamidine)” (J Med Chem, 1992).

Regarding `N=C(N)c1ccc(NCCCCNc2ccc(C(=N)N)cc2)cc1`, the ΔTm in assay [1] is 18.7; in assay [2], 2.8; in assay [3], 10.3; in assay [4], 1.9; in assay [5], 0.5.

With `N=C(N)c1ccc(NCCCNc2ccc(C(=N)N)cc2)cc1`, the ΔTm in assay [1] is 25.7; in assay [2], 3; in assay [3], 11.6; in assay [4], 2.6; in assay [5] it was 0.6.

`N=C(N)c1ccc(OCCCOc2ccc(C(=N)N)cc2N)c(N)c1`: the ΔTm in assay [1] was 32.2; in assay [2] it was 5.2; in assay [3], 13.6; in assay [4] it was 3.3; in assay [5] it was 1.

With `COc1cc(C(=N)N)ccc1OCCCCCOc1ccc(C(=N)N)cc1OC`, the ΔTm is 27.2 in assay [1]; 2.7 in assay [2]; 12 in assay [3]; 2.7 in assay [4]; 0.5 in assay [5].

In the case of `N=C(N)c1ccc(OCCCCCCOc2ccc(C(=N)N)cc2N)c(N)c1`, the ΔTm is 18.4 in assay [1]; 2.8 in assay [2]; 9.5 in assay [3]; 1.9 in assay [4]; 0.5 in assay [5].

On to `N=C(N)c1cccc(OCCCCCOc2cccc(C(=N)N)c2)c1`, for which the ΔTm in assay [1] was 7.6; in assay [2], 2.2; in assay [3], 7.6; in assay [4], 0.8; in assay [5] it was 0.4.

Regarding `N=C(N)c1ccc(NCCCCNc2ccc(C(=N)N)cc2N)c(N)c1`, the ΔTm in assay [1] was 13.2; in assay [2] it was 4.6; in assay [3], 10.5; in assay [4] it was 1.3; in assay [5] it was 0.9.

On to `N=C(N)c1ccc(OCCCCCCOc2ccc(C(=N)N)cc2)cc1`, for which the ΔTm in assay [1] is 19; in assay [2], 2.8; in assay [3], 9.1; in assay [4], 1.9; in assay [5], 0.5.

In the case of `N=C(N)c1ccc(NCCCCCNc2ccc(C(=N)N)cc2[N+](=O)[O-])c([N+](=O)[O-])c1`, the ΔTm in assay [1] is 22.1; in assay [2], 6.2; in assay [3], 12.7; in assay [4], 2.2; in assay [5] it was 1.2.

Take `N=C(N)c1ccc(OCCCCCOc2ccc(C(=N)N)cc2Cl)c(Cl)c1`: the ΔTm in assay [1] was 24.3; in assay [2] it was 4.6; in assay [3] it was 10.5; in assay [4] it was 2.5; in assay [5], 0.9.

For the molecule `N=C(N)c1ccc(NCCCCCNc2ccc(C(=N)N)cc2)cc1`, the ΔTm in assay [1] was 20.7; in assay [2], 4.4; in assay [3], 11.3; in assay [4] it was 2.1; in assay [5], 0.8.

On to `N=C(N)c1ccc(OCCOc2ccc(C(=N)N)cc2)cc1`, for which the ΔTm in assay [1] is 7.5; in assay [2], 1.3; in assay [3], 5.4; in assay [4], 0.8; in assay [5], 0.2.

As for `N=C(N)c1ccc(OCCCOc2ccc(C(=N)N)cc2)cc1`, the ΔTm in assay [1] was 32; in assay [2], 4.5; in assay [3], 14.7; in assay [4], 3.2; in assay [5], 0.8.

Consider `N=C(N)c1ccc(OCCCCCOc2ccc(C(=N)N)cc2[N+](=O)[O-])c([N+](=O)[O-])c1`, for which the ΔTm is 21.6 in assay [1]; 3.2 in assay [2]; 9.7 in assay [3]; 2.2 in assay [4]; 0.6 in assay [5].

As to `N=C(N)c1ccc(OCCCCOc2ccc(C(=N)N)cc2Cl)c(Cl)c1`, the ΔTm in assay [1] was 20.3; in assay [2] it was 4.2; in assay [3] it was 8.9; in assay [4] it was 2.1; in assay [5], 0.8.

In the case of `N=C(N)c1cccc(OCCCCCCOc2cccc(C(=N)N)c2)c1`, the ΔTm was 8.1 in assay [1]; 2.5 in assay [2]; 7.3 in assay [3]; 0.8 in assay [4]; 0.5 in assay [5].

For `N=C(N)c1ccc(OCCOc2ccc(C(=N)N)cc2[N+](=O)[O-])c([N+](=O)[O-])c1`, the ΔTm in assay [1] was 10.3; in assay [2] it was 1.9; in assay [3], 5.6; in assay [4] it was 1; in assay [5] it was 0.4.

For `N=C(N)c1ccc(OCCCCOc2ccc(C(=N)N)cc2[N+](=O)[O-])c([N+](=O)[O-])c1`, the ΔTm in assay [1] is 14.7; in assay [2], 3.5; in assay [3], 9.6; in assay [4], 1.5; in assay [5], 0.7.

For `N=C(N)c1ccc(OCCOc2ccc(C(=N)N)cc2N)c(N)c1`, the ΔTm was 16.4 in assay [1]; 3 in assay [2]; 8.8 in assay [3]; 1.7 in assay [4]; 0.6 in assay [5].

For the molecule `N=C(N)c1ccc(NCCCCCCNc2ccc(C(=N)N)cc2)cc1`, the ΔTm in assay [1] is 12.9; in assay [2], 2.9; in assay [3], 9.1; in assay [4] it was 1.3; in assay [5], 0.5.

As for `N=C(N)c1ccc(NCCCCCNc2ccc(C(=N)N)cc2N)c(N)c1`, the ΔTm is 20.9 in assay [1]; 3.3 in assay [2]; 11 in assay [3]; 2.1 in assay [4]; 0.6 in assay [5].

With `N=C(N)c1ccc(OCCCCCOc2ccc(C(=N)N)cc2)cc1`, the ΔTm is 22.9 in assay [1]; 3.2 in assay [2]; 10.7 in assay [3]; 2.3 in assay [4]; 0.6 in assay [5].

In the case of `N=C(N)c1ccc(OCCCCOc2ccc(C(=N)N)cc2N)c(N)c1`, the ΔTm in assay [1] is 19.4; in assay [2], 3.7; in assay [3], 9.6; in assay [4] it was 2; in assay [5], 0.7.

On to `COc1cc(C(=N)N)ccc1OCCCOc1ccc(C(=N)N)cc1OC`, for which the ΔTm was 38 in assay [1]; 3.4 in assay [2]; 16.3 in assay [3]; 3.8 in assay [4]; 0.6 in assay [5].

Consider `Cn1cc(NC(=O)c2cc(NC(=O)CNC(=N)N)cn2C)cc1C(=O)NCCC(=N)N`, for which the ΔTm in assay [1] is 46.6; in assay [2], 1.1; in assay [3], 19; in assay [4] it was 4.7; in assay [5] it was 0.2.

In the case of `CC[n+]1c(-c2ccccc2)c2cc(N)ccc2c2ccc(N)cc21`, the ΔTm in assay [1] was 12.4; in assay [2], 9.9; in assay [3], 12.4; in assay [4], 1; in assay [5] it was 1.

For the molecule `Cn1cc(NC(=O)c2cc(NC(=O)c3cc(NC=O)cn3C)cn2C)cc1C(=O)NCCC(=N)N`, the ΔTm in assay [1] was 30.5; in assay [2], 1.9; in assay [3], 11.5; in assay [4], 3.1; in assay [5], 0.4.

Take `N=C(N)c1ccc(NCCCNc2ccc(C(=N)N)cc2N)c(N)c1`: the ΔTm in assay [1] was 25.6; in assay [2] it was 4.8; in assay [3], 12.4; in assay [4], 2.6; in assay [5], 0.9.

For the molecule `N=C(N)c1ccc(OCCCCOc2ccc(C(=N)N)cc2)cc1`, the ΔTm in assay [1] is 17.9; in assay [2] it was 3.1; in assay [3], 8.3; in assay [4], 1.8; in assay [5] it was 0.6.

Consider `N=C(N)c1ccc(NCCCNc2ccc(C(=N)N)cc2[N+](=O)[O-])c([N+](=O)[O-])c1`, for which the ΔTm in assay [1] is 26.6; in assay [2], 5; in assay [3], 12.4; in assay [4], 2.7; in assay [5], 0.9.

Consider `N=C(N)c1cccc(OCCCOc2cccc(C(=N)N)c2)c1`, for which the ΔTm is 8.5 in assay [1]; 3 in assay [2]; 7.6 in assay [3]; 0.9 in assay [4]; 0.6 in assay [5].

Regarding `N=C(N)c1ccc(-c2cc3ccc(C(=N)N)cc3[nH]2)cc1`, the ΔTm in assay [1] is 42; in assay [2], 6.9; in assay [3], 21.5; in assay [4], 4.2; in assay [5] it was 1.3.

On to `COc1cc(C(=N)N)ccc1OCCCCOc1ccc(C(=N)N)cc1OC`, for which the ΔTm was 22.9 in assay [1]; 1.1 in assay [2]; 10.2 in assay [3]; 2.3 in assay [4]; 0.2 in assay [5].

Regarding `N=C(N)c1ccc(OCCCCCOc2ccc(C(=N)N)cc2N)c(N)c1`, the ΔTm in assay [1] is 20.7; in assay [2], 3.2; in assay [3], 10.8; in assay [4] it was 2.1; in assay [5] it was 0.6.

Take `N=C(N)c1ccc(NCCNc2ccc(C(=N)N)cc2N)c(N)c1`: the ΔTm in assay [1] is 16.8; in assay [2] it was 3; in assay [3], 9.8; in assay [4], 1.7; in assay [5], 0.6.

For `N=C(N)c1cccc(OCCCCOc2cccc(C(=N)N)c2)c1`, the ΔTm in assay [1] was 15.2; in assay [2] it was 2.6; in assay [3], 8.1; in assay [4], 1.5; in assay [5], 0.5.

As to `N=C(N)c1ccc(NCCCCCCNc2ccc(C(=N)N)cc2N)c(N)c1`, the ΔTm in assay [1] is 15; in assay [2], 3.6; in assay [3], 8.3; in assay [4], 1.5; in assay [5] it was 0.7.
